Active and inactive are the calls of the source. The calls are words filed in the database; no cut-off is given here.
Legend:
[1] = target: T1, Growth hormone secretagogue receptor type 1 (Homo sapiens, UniProt Q92847); assay: Displacement of [125I]ghrelin from human GHS receptor expressed in CHOK cells; format: cell-based
How it was run: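 Membranes from CHO-K cells expressing human ghrelin receptor, prepared by sonication and a 60000g spin. Filtered onto PEI-soaked GF/C, washed cold, scintillation counted; percent inhibition, sigmoidal fit for IC50.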

[2] = target: T1, Growth hormone secretagogue receptor type 1; assay: Antagonist activity at human GHS receptor by inhibition of ghrelin-induced intracellular calcium flux in CHOK cells; format: functional, cell-based
How it was run: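 CHO-K cells stably expressing human GHS-R, grown in Ultra-CHO medium with 1% dialyzed FCS and 400 µg/mL G418, plated to confluency overnight. Loaded with Fluo-4 AM plus probenecid for 1-3 h in the dark at RT, then washed. On FLIPR (ex 488/em 520 nm), compound added first and read 3 min, then ghrelin added and read another 3 min. Duplicate or triplicate wells; sigmoidal fit for IC50.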

[3] = tested on: Rattus norvegicus; assay: Reduction in cumulative food intake in free-fed Sprague-Dawley rat at 10 mg/kg, ip after 1 hr; format: functional, organism-based; set-up: dose 10 mg/kg
How it was run: (§1)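 Single ip dose of 10 or 30 mg/kg to free-fed or 16 h (overnight) fasted Sprague-Dawley rats. Cumulative food intake recorded at 1 and 24 h after dosing. n = 10/group, mean ± SEM; ANOVA with post hoc Dunnett.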

[4] = tested on: Rattus norvegicus; assay: Reduction in cumulative food intake in free-fed Sprague-Dawley rat at 10 mg/kg, ip after 24 hrs; format: functional, organism-based; set-up: dose 10 mg/kg; how it was run: as §1
[5] = tested on: Rattus norvegicus; assay: Reduction in cumulative food intake in free-fed Sprague-Dawley rat at 30 mg/kg, ip after 1 hr; format: functional, organism-based; set-up: dose 30 mg/kg; how it was run: as §1
[6] = tested on: Rattus norvegicus; assay: Reduction in cumulative food intake in fasted Sprague-Dawley rat at 10 mg/kg, ip after 24 hrs; format: functional, organism-based; set-up: dose 10 mg/kg; how it was run: as §1
[7] = tested on: Rattus norvegicus; assay: Decrease in body weight in Sprague-Dawley rat at 30 mg/kg, ip after 24 hrs; format: functional, organism-based; set-up: dose 30 mg/kg
How it was run: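 Free-fed Sprague-Dawley rats given a single ip dose (10 or 30 mg/kg); body weight taken 24 h after dosing. n = 10/group, mean ± SEM; ANOVA with post hoc Dunnett.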

[8] = Inhibition of adrenergic receptor
[9] = Inhibition of histamine receptor
[10] = target: Muscarinic acetylcholine receptor; assay: Inhibition of muscarinic receptor; format: protein assay
[11] = target: Dopamine receptor; assay: Inhibition of dopaminergic receptor; format: protein assay
[12] = target: T2, 5-hydroxytryptamine receptor 2C (Homo sapiens, UniProt P28335); assay: Inhibition of 5HT2C receptor
T2 sequence (P28335 whole entry): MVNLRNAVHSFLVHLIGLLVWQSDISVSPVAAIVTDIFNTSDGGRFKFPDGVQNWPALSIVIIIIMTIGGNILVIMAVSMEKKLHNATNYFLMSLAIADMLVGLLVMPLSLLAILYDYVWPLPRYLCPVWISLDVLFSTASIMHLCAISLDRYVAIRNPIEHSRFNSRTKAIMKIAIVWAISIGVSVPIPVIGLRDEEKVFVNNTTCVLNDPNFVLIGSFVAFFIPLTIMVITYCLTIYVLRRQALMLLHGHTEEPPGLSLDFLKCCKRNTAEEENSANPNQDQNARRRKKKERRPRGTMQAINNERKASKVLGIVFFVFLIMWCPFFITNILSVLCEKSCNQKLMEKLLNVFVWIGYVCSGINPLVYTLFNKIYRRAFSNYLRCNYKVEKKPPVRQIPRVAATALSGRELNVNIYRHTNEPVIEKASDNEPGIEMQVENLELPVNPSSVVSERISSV

[13] = target: Cannabinoid receptor 1 (Homo sapiens) (UniProt P21554); assay: Inhibition of CB1 receptor at 10 uM
Chain of Cannabinoid receptor 1 (Homo sapiens) (P21554 whole entry): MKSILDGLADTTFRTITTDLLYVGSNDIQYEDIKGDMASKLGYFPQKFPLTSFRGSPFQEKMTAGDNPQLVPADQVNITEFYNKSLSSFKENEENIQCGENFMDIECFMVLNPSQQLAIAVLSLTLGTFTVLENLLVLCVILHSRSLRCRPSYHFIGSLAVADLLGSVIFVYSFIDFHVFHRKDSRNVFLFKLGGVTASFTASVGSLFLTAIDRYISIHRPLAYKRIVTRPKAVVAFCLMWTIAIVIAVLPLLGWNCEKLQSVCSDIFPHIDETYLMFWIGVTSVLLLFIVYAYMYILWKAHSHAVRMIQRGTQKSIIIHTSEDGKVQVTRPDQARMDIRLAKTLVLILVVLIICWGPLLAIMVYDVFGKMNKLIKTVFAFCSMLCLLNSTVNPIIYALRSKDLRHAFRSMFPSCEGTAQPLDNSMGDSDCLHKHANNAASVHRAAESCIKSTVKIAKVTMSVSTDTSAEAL

[14] = target: Melanin-concentrating hormone receptor (Homo sapiens, UniProt Q969V1+Q99705); assay: Activity against MCH receptor in an intracellular calcium flux assay; format: functional, cell-based
[15] = tested on: Rattus norvegicus; assay: (§2) AUC in Sprague-Dawley rat at 5 mg/kg, iv; format: ADME, organism-based, Plasma; set-up: dose 5 mg/kg, route intravenous; conditions: in vivo
How it was run: (§3)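 Rats dosed at 5 mg/kg: iv for AUC (µg·h/mL), clearance (L/h·kg) and Cmax (µg/mL); oral for bioavailability unless stated otherwise. Brain (µg/g) and plasma levels taken at 1 and 8 h. Mean of n = 3.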

[16] = Half life in Sprague-Dawley rat at 5 mg/kg, ip; format: ADME, organism-based; set-up: dose 5 mg/kg, route intraperitoneal; conditions: in vivo
[17] = Cmax in Sprague-Dawley rat at 5 mg/kg, iv; format: ADME, organism-based; set-up: dose 5 mg/kg, route intravenous; conditions: in vivo; how it was run: as §3
[18] = Cmax in Sprague-Dawley rat at 5 mg/kg, ip; format: ADME, organism-based; set-up: dose 5 mg/kg, route intraperitoneal; conditions: in vivo
[19] = Oral bioavailability in Sprague-Dawley rat at 5 mg/kg; format: ADME, organism-based; conditions: in vivo; how it was run: as §3
[20] = tested on: Rattus norvegicus; assay: Bioavailability in Sprague-Dawley rat at 5 mg/kg, ip; format: ADME, organism-based; conditions: in vivo
[21] = Concentration in Sprague-Dawley rat brain at 5 mg/kg after 1 hr; format: ADME, organism-based; set-up: dose 5 mg/kg; conditions: read-out: Ct; how it was run: as §3
[22] = Concentration in Sprague-Dawley rat brain at 5 mg/kg after 8 hrs; format: ADME, organism-based; set-up: dose 5 mg/kg; conditions: read-out: Ct; how it was run: as §3
[23] = Concentration in Sprague-Dawley rat brain at 30 mg/kg, ip after 1 hr; format: ADME, organism-based; set-up: dose 30 mg/kg, route intraperitoneal; conditions: read-out: Ct
How it was run: (§4)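 Rats given 30 mg/kg ip. Brain (µg/g) and plasma levels measured at 1 and 8 h after dosing.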

[24] = Concentration in Sprague-Dawley rat brain at 30 mg/kg, ip after 8 hrs; format: ADME, organism-based; set-up: dose 30 mg/kg, route intraperitoneal; conditions: read-out: Ct; how it was run: as §4
[25] = Plasma concentration in Sprague-Dawley rat at 5 mg/kg after 1 hr; format: ADME, organism-based; set-up: dose 5 mg/kg; how it was run: as §3
[26] = Plasma concentration in Sprague-Dawley rat at 5 mg/kg after 8 hrs; format: ADME, organism-based; set-up: dose 5 mg/kg; how it was run: as §3
[27] = tested on: Rattus norvegicus; assay: AUC in Sprague-Dawley rat at 5 mg/kg, ip; format: ADME, organism-based, Plasma; set-up: dose 5 mg/kg, route intraperitoneal; conditions: in vivo
[28] = tested on: Rattus norvegicus; assay: Reduction in cumulative food intake in fasted Sprague-Dawley rat at 30 mg/kg, ip after 24 hrs; format: functional; set-up: scale not given: the % may be the effect or the level left; conditions: route intraperitoneal; how it was run: as §1
[29] = Plasma concentration in Sprague-Dawley rat at 30 mg/kg, ip after 1 hr; format: ADME, organism-based; set-up: dose 30 mg/kg, route intraperitoneal; how it was run: as §4
[30] = Plasma concentration in Sprague-Dawley rat at 30 mg/kg, ip after 8 hrs; format: ADME, organism-based; set-up: dose 30 mg/kg, route intraperitoneal; how it was run: as §4
[31] = tested on: Rattus norvegicus; assay: Reduction in cumulative food intake in free-fed Sprague-Dawley rat at 30 mg/kg, ip after 24 hrs; format: functional; set-up: scale not given: the % may be the effect or the level left; conditions: route intraperitoneal; how it was run: as §1
[32] = target: Nociceptin/orphanin FQ receptor, ORL1 (Homo sapiens) (UniProt P41146); assay: Inhibition of opioid like-1 receptor
Chain of Nociceptin/orphanin FQ receptor, ORL1 (Homo sapiens) (P41146 whole entry, looked up): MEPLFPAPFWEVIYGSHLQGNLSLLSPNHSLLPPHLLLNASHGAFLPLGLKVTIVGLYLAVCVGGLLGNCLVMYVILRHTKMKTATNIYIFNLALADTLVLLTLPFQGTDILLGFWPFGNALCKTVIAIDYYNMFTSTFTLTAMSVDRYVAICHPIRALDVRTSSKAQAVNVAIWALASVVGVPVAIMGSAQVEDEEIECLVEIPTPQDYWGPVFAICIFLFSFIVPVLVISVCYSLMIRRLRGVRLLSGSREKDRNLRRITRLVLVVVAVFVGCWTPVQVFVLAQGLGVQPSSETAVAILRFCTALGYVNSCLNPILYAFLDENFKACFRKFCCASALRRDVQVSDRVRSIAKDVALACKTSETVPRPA

[33] = Plasma clearance in Sprague-Dawley rat at 5 mg/kg, iv
[34] = as §2; format: ADME, organism-based, Plasma; set-up: dose 5 mg/kg, route intravenous; conditions: Sprague-Dawley, plasma; how it was run: as §3
[35] = Plasma clearance in Sprague-Dawley rat at 5 mg/kg, iv; format: ADME, organism-based; set-up: dose 5 mg/kg, route intravenous; how it was run: as §3
[36] = Half life in Sprague-Dawley rat at 5 mg/kg; format: ADME, organism-based; set-up: dose 5 mg/kg; conditions: in vivo; how it was run: as §3

T1 sequence (Q92847 whole entry): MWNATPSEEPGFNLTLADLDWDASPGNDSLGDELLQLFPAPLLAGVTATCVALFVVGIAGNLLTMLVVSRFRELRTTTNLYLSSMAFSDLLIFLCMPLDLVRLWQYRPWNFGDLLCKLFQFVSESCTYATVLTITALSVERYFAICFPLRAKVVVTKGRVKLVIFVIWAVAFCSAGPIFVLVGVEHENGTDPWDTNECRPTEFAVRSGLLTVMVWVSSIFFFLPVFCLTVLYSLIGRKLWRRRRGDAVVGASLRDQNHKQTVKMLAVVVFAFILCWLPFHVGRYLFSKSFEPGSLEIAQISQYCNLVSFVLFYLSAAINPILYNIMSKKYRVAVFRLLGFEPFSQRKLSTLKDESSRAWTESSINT

In the case of `CCc1nc(N)nc(N)c1-c1ccc(CNc2ccc(Cl)cc2)cc1`, the IC50 [1] is reported as 0.3 µM and the IC50 [2] is reported as 3.15 µM.
With `COc1ccc(CNc2ccc(-c3c(N)nc(N)nc3COCc3ccccc3)cc2)cc1` the IC50 [1] was 0.0077 µM and the IC50 [2] was 0.09 µM.
With `CC(=O)c1ccc(CNc2ccc(-c3c(N)nc(N)nc3COCc3ccccc3)cc2)cc1` the IC50 [1] was 0.0012 µM and the IC50 [2] was 0.01 µM.
Work on `Nc1nc(N)c(-c2ccc(NCc3ccc(C(F)(F)F)cc3)cc2)c(COCc2ccccc2)n1` yielded an IC50 [1] of 0.0029 µM and an IC50 [2] of 0.097 µM.
For `Nc1nc(N)c(-c2ccc(NCc3ccccc3)cc2)c(COCc2ccccc2)n1`, the IC50 [1] was 0.05 µM and the IC50 [2] was 0.98 µM.
`Nc1nc(N)c(-c2ccc(NCc3ccc(Cl)s3)cc2)c(COCc2ccccc2)n1` gave an IC50 [1] of 0.043 µM and an IC50 [2] of 0.32 µM.
`CCc1nc(N)nc(N)c1-c1ccc(NCc2ccnc(Cl)c2)cc1` showed an IC50 [1] of 0.11 µM and an IC50 [2] of 0.22 µM.
With `Nc1nc(N)c(-c2ccc(NCc3ccc([N+](=O)[O-])cc3)cc2)c(COCc2ccccc2)n1` the IC50 [1] was 0.0002 µM and the IC50 [2] was 0.0058 µM.
Work on `CCc1nc(N)nc(N)c1-c1ccc(NCc2cc(F)c(S(=O)(=O)C(F)(F)F)c(F)c2)cc1` yielded an IC50 [1] of 0.021 µM and an IC50 [2] of 0.69 µM.
`Nc1nc(N)c(-c2ccc(CNc3ccc([N+](=O)[O-])cc3)cc2)c(COCc2ccccc2)n1` gave an IC50 [1] of 0.0008 µM and an IC50 [2] of 0.016 µM.
In the case of `Nc1nc(N)c(-c2ccc(NCc3ccc(Cl)cc3)cc2)c(COCc2ccccc2)n1`, the Activity [3] is reported as “Dose-dependent effect”, the Activity [4] is reported as “Dose-dependent effect” and the Activity [5] is reported as “Dose-dependent effect”. For the same compound, the Activity [6] was “Dose-dependent effect”, the Activity [7] was “Active” and the IC50 [1] was 0.019 µM. The IC50 [2] was 0.18 µM, the IC50 [8] was > 33 µM and the IC50 [9] was > 33 µM. The IC50 [10] was > 5.5 µM, the IC50 [11] was > 33 µM and the IC50 [12] was > 33 µM. For the same compound, the inhibition [13] was -1%, the IC50 [14] was > 10 µM and the AUC [15] was 0.12 µg·h/mL. It also gave a half-life [16] of 3.9 h, a Cmax [17] of 0.054 µg/mL and a Cmax [18] of 0.26 µg/mL. For the same compound, the bioavailability [19] was 5.5%, the F [20] was 68% and the concentration at 1 h [21] was 1070 ng/g. For the same compound, the concentration at 8 h [22] was 50 ng/g, the concentration at 1 h [23] was 330 ng/g and the concentration at 8 h [24] was 140 ng/g. For the same compound, the concentration at 1 h [25] was 0.35 µg/mL, the concentration at 8 h [26] was 0.03 µg/mL and the AUC [27] was 1.14 µg·h/mL. The Activity [28] was 24%, the concentration at 1 h [29] was 0.5 µg/mL and the concentration at 8 h [30] was 0.19 µg/mL. The Activity [31] was 29%, the IC50 [32] was > 33 µM and the clearance [33] was 2.2 L/h/kg.
For `CS(=O)(=O)c1ccc(COc2ccc(-c3c(N)nc(N)nc3COCc3ccccc3)cc2)cc1`, the IC50 [1] was 0.0069 µM and the IC50 [2] was 0.048 µM.
Compound `CCc1nc(N)nc(N)c1-c1ccc(NCc2ccc(S(C)(=O)=O)cc2)cc1` has an IC50 [1] of 0.0074 µM, an IC50 [2] of 0.012 µM and an AUC [34] of 2.8 µg·h/mL. For the same compound, the clearance [35] was 0.94 L/h/kg, the half-life [36] was 6.6 h and the Cmax [17] was 0.32 µg/mL. The bioavailability [19] was 52%, the concentration at 1 h [21] was 50 ng/g and the concentration at 1 h [25] was 1.02 µg/mL.
`Nc1nc(N)c(-c2ccc(NCc3ccncc3)cc2)c(COCc2ccccc2)n1` showed an IC50 [1] of 0.021 µM and an IC50 [2] of 0.086 µM.
Compound `CCc1nc(N)nc(N)c1-c1ccc(NCc2ccc(S(C)(=O)=O)cc2)c(Br)c1` has an IC50 [1] of 0.0057 µM and an IC50 [2] of 0.042 µM.
`CCc1nc(N)nc(N)c1-c1ccc(NCc2cc(F)c(S(C)(=O)=O)c(F)c2)cc1` showed an IC50 [1] of 0.0024 µM and an IC50 [2] of 0.045 µM.
In the case of `CS(=O)(=O)c1ccc(CNc2ccc(-c3c(N)nc(N)nc3COCc3ccccc3)cc2)cc1`, the IC50 [2] is reported as 0.0072 µM.

— ChEMBL document CHEMBL1146071, “2,4-diaminopyrimidine derivatives as potent growth hormone secretagogue receptor antagonists” (J Med Chem, 2006)
